Reference: ChEMBL document CHEMBL4033643, “Synthesis and in vitro antitumour activity of crassalactone D, its stereoisomers and novel cinnamic ester derivatives” (Eur J Med Chem, 2017)
pIC50: −log10 of the molar value. Calls of active or inactive are those of the source. The calls are words filed in the database; no cut-off is given here.

Tests used:
[1] = tested on: K562; assay: Cytotoxicity against human K562 cells assessed as reduction in cell viability after 72 hrs by MTT assay; type: functional, cell-based; conditions: K562, 72 h
[2] = tested on: K562; assay: Induction of apoptosis in human K562 cells assessed as total early apoptotic cells by Annexin V-FITC/propidium iodide staining based flow cytometry (reference value: 3.07%); type: functional
[3] = tested on: K562; assay: Induction of apoptosis in human K562 cells assessed as gated late apoptotic cells by Annexin V-FITC/propidium iodide staining based flow cytometry (reference value: 0.88%); type: functional
[4] = tested on: MDA-MB-231; assay: Cytotoxicity against human MDA-MB-231 cells assessed as reduction in cell viability after 72 hrs by MTT assay; type: functional, cell-based; conditions: MDA-MB-231, 72 h
[5] = tested on: K562; assay: Induction of apoptosis in human K562 cells assessed as specific necrosis by Annexin V-FITC/propidium iodide staining based flow cytometry; type: functional; set-up: concentration or dose not given beside the values
[6] = tested on: MRC5; assay: Cytotoxicity against human MRC5 cells assessed as reduction in cell viability after 72 hrs by MTT assay; type: cell-based; conditions: MRC5, 72 h
[7] = tested on: K562; assay: Induction of apoptosis in human K562 cells assessed as specific apoptosis by Annexin V-FITC/propidium iodide staining based flow cytometry; type: functional; set-up: concentration or dose not given beside the values
[8] = tested on: K562; assay: Cell cycle arrest in human K562 cells assessed as total cell levels at S phase at IC50 after 72 hrs by propidium iodide staining based flow cytometry (reference value: 36.49%); type: functional
[9] = tested on: K562; assay: Cell cycle arrest in human K562 cells assessed as accumulation at S phase at IC50 after 72 hrs by propidium iodide staining based flow cytometry (reference value: 41.03%); type: functional
[10] = tested on: K562; assay: Induction of apoptosis in human K562 cells assessed as gated early apoptotic cells by Annexin V-FITC/propidium iodide staining based flow cytometry (reference value: 3.18%); type: functional
[11] = tested on: K562; assay: Induction of apoptosis in human K562 cells assessed as gated viable cells by Annexin V-FITC/propidium iodide staining based flow cytometry (reference value: 95.78%); type: functional
[12] = tested on: K562; assay: Cell cycle arrest in human K562 cells assessed as accumulation at sub G1 phase at IC50 after 72 hrs by propidium iodide staining based flow cytometry (reference value: 1.48%); type: functional
[13] = tested on: HL-60; assay: Cytotoxicity against human HL60 cells assessed as reduction in cell viability after 72 hrs by MTT assay; type: functional, cell-based; conditions: HL-60, 72 h
[14] = tested on: K562; assay: Induction of apoptosis in human K562 cells assessed as total late apoptotic cells by Annexin V-FITC/propidium iodide staining based flow cytometry (reference value: 0.77%); type: functional
[15] = tested on: K562; assay: Cell cycle arrest in human K562 cells assessed as accumulation at G0/G1 phase at IC50 after 72 hrs by propidium iodide staining based flow cytometry (reference value: 38.48%); type: functional
[16] = tested on: K562; assay: Induction of apoptosis in human K562 cells assessed as decrease in Bcl-2 expression level by Western blot analysis; type: functional, cell-based
Outline: (§1)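 Western blot of treated K562 cells for Bcl-2, Bax, activated caspase 3 and cleaved PARP (85 kDa fragment). Blots developed by ECL, with band expression quantified by densitometry against an untreated control sample.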

[17] = tested on: K562; assay: Cell cycle arrest in human K562 cells assessed as total cell levels at G2/M phase at IC50 after 72 hrs by propidium iodide staining based flow cytometry (reference value: 14.31%); type: functional
[18] = tested on: K562; assay: Induction of apoptosis in human K562 cells assessed as total viable cells by Annexin V-FITC/propidium iodide staining based flow cytometry (reference value: 92.45%); type: functional
[19] = tested on: MCF7; assay: Cytotoxicity against human MCF7 cells assessed as reduction in cell viability after 72 hrs by MTT assay; type: functional, cell-based; conditions: MCF7, 72 h
[20] = tested on: K562; assay: Induction of apoptosis in human K562 cells assessed as increase in Bax expression level by Western blot analysis; type: functional, cell-based; outline: as §1
[21] = tested on: K562; assay: Induction of apoptosis in human K562 cells assessed as gated necrotic cells by Annexin V-FITC/propidium iodide staining based flow cytometry (reference value: 0.24%); type: functional
[22] = tested on: K562; assay: Cell cycle arrest in human K562 cells assessed as accumulation at G2/M phase at IC50 after 72 hrs by propidium iodide staining based flow cytometry (reference value: 19.01%); type: functional
[23] = tested on: A549; assay: Cytotoxicity against human A549 cells assessed as reduction in cell viability after 72 hrs by MTT assay; type: functional, cell-based; conditions: A549, 72 h
[24] = tested on: K562; assay: Induction of apoptosis in human K562 cells assessed as total necrotic cells by Annexin V-FITC/propidium iodide staining based flow cytometry (reference value: 0.23%); type: functional
[25] = tested on: K562; assay: Cell cycle arrest in human K562 cells assessed as total cell levels at M4 phase at IC50 after 72 hrs by propidium iodide staining based flow cytometry (reference value: 0.50%); type: functional
[26] = tested on: Raji; assay: Cytotoxicity against human Raji cells assessed as reduction in cell viability after 72 hrs by MTT assay; type: functional, cell-based
[27] = tested on: K562; assay: Cell cycle arrest in human K562 cells assessed as total cell levels at G0/G1 phase at IC50 after 72 hrs by propidium iodide staining based flow cytometry (reference value: 39.97%); type: functional
[28] = tested on: HeLa; assay: Cytotoxicity against human HeLa cells assessed as reduction in cell viability after 72 hrs by MTT assay; type: functional, cell-based
[29] = tested on: Jurkat; assay: Cytotoxicity against human Jurkat cells assessed as reduction in cell viability after 72 hrs by MTT assay; type: functional, cell-based

SMILES | pIC50 [1] | Activity [2] [%] | Activity [3] [%] | pIC50 [4] | Activity [5] [%] | pIC50 [6] | Activity [7] [%] | Activity [8] [%] | Activity [9] [%] | Activity [10] [%] | Activity [11] [%] | Activity [12] [%] | pIC50 [13] | Activity [14] [%] | Activity [15] [%] | Activity [16] | Activity [17] [%] | Activity [18] [%] | pIC50 [19] | Activity [20] | other results
COc1ccc(/C=C/C(=O)O[C@H]2C[C@]3(C=CC(=O)O3)O[C@@H]2c2ccccc2)cc1 | 5.67 | 27.83 | 2.92 | < 4.00 | 3.86 | < 4.00 | 37.78 | 32.71 | 41.08 | 37.43 | 59.39 | 3.39 | 5.06 | 2.17 | 21.08 | inactive | 27.1 | 44.16 | 5.50 | Active | Activity [21]: 0.27%; Activity [22]: 34.45%; pIC50 [23]: 4.47; Activity [24]: 0.2%; Activity [25]: 2.67%; pIC50 [26]: 4.05; Activity [27]: 16.74%; pIC50 [28]: 5.48; pIC50 [29]: 4.24
O=C1C=C[C@@]2(C[C@H](OC(=O)/C=C/c3ccc(F)cc3)[C@@H](c3ccccc3)O2)O1 | 5.98 | 6.24 | 1.38 | < 4.00 | 3.58 | < 4.00 | 4.02 | 30.81 | 33.71 | 6.46 | 91.63 | 2.61 | 5.35 | 1.33 | 41.18 | Active | 19.95 | 88.51 | 4.67 | Active | Activity [21]: 0.54%; Activity [22]: 22.5%; pIC50 [23]: 4.59; Activity [24]: 0.52%; Activity [25]: 2.31%; pIC50 [26]: 4.26; Activity [27]: 36.51%; pIC50 [28]: 5.66; pIC50 [29]: 4.65
O=C1C=C[C@]2(C[C@H](O)[C@H](c3ccccc3)O2)O1 | 5.92 | 2.87 | 8.1 | 4.35 | 2.84 | < 4.00 | 7.78 | 13.07 | 17.17 | 3.35 | 87.3 | 1.09 | 5.21 | 6.94 | 15.18 | Active | 51.44 | 74.8 | 4.96 | Active | Activity [21]: 1.25%; Activity [22]: 66.56%; pIC50 [23]: 4.45; Activity [24]: 1.07%; Activity [25]: 0.6%; pIC50 [26]: 5.05; Activity [27]: 11.56%; pIC50 [28]: 4.45; pIC50 [29]: 6.00
O=C1C=C[C@@]2(C[C@H](OC(=O)/C=C/c3ccc([N+](=O)[O-])cc3)[C@@H](c3ccccc3)O2)O1 | 5.13 | 10.32 | 2.23 | < 4.00 | 2.18 | < 4.00 | 10.54 | 34.91 | 38.08 | 11.87 | 84.01 | 2.93 | 5.88 | 1.94 | 33.85 | inactive | 22.88 | 73.05 | 4.90 | Active | Activity [21]: 1.89%; Activity [22]: 25.14%; pIC50 [23]: 4.25; Activity [24]: 1.64%; Activity [25]: 2.67%; pIC50 [26]: < 4.00; Activity [27]: 31.72%; pIC50 [28]: 5.02; pIC50 [29]: 4.06
O=C1C=C[C@]2(C[C@H](OC(=O)/C=C/c3ccc(F)cc3)[C@H](c3ccccc3)O2)O1 | 5.04 | 60.46 | 2.62 | 5.99 | 3.78 | < 4.00 | 85.69 | 31.52 | 37.11 | 83.24 | 13.78 | 14.87 | 4.92 | 1.7 | 23.2 | Active | 29.05 | 2.45 | 4.81 | Active | Activity [21]: 0.36%; Activity [22]: 24.82%; pIC50 [23]: 5.92; Activity [24]: 0.23%; Activity [25]: 4.05%; pIC50 [26]: 4.76; Activity [27]: 19.29%; pIC50 [28]: 4.92; pIC50 [29]: 4.81
